Reference: ChEMBL document CHEMBL2380272, “Biological evaluation of bisbenzaldehydes against four Mycobacterium species” (Eur J Med Chem, 2013)
Values after ≈ are worked out from the molar mass of the structure shown.

Columns and labels:
[1] = Potency index, ratio of MIC50 for Mycobacterium avium subsp. paratuberculosis ATCC 19698 to MIC50 for Mycobacterium bovis AN5; assay type: functional
[2] = tested on: Mycobacterium tuberculosis; assay: Antimycobacterial activity against Mycobacterium tuberculosis H37Rv infected in mouse J774.A1 cells at 1 MOI assessed as intracellular bacterial growth inhibition at 1 uM after 1 hr by luciferase reporter gene assay relative to control; assay type: functional; details: J774.A1, 1 h, read-out: GI
[3] = tested on: Mycobacterium ulcerans; assay: Antimycobacterial activity against Mycobacterium ulcerans 1615 assessed as growth inhibition after 6 days by luciferase reporter gene assay; assay type: functional; details: Mycobacterium ulcerans, 1615, 144 h
How it was run: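 M. ulcerans 1615 carrying pSMT1 luciferase reporter plasmid, stock grown as surface pellicle on Sauton medium, cultured at 32 °C. Serial compound dilutions in 7H9 + 10% FCS from 10 mM DMSO stocks, tested in triplicate. Filtered bacteria added at 50 000 RLU/mL. After 6 days, wells collected and washed with PBS, 1% n-decanal in ethanol added, light read over 10 s. MIC50 = concentration giving 50% inhibition versus untreated.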

[4] = Toxicity in recombinant Salmonella typhimurium TA104 expressing luxabcd genes under transcriptional control of constitutive pr1 promoter assessed as concentration required to reduce cell viability measured every 5 mins for 4 hrs by vitotox assay in presence of S9 fraction; assay type: organism-based; details: salmonella enterica subsp. enterica serovar typhimurium; read-out: Activity
How it was run: (§1)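 Cytox strain TA104 pr1 (constitutive promoter driving lux), run alongside the genox strain. Grown in poor LB at 36 °C for 16 h, diluted 125-fold and shaken 1 h, then diluted 10-fold, with or without aroclor-rat S9. Luminescence read at 30 °C every 5 min over 4 h; a drop in light signal indicates reduced viability. Top concentration 10 µM.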

[5] = tested on: Mycobacterium tuberculosis; assay: Antimycobacterial activity against Mycobacterium tuberculosis H37Rv ATCC 27294 assessed as growth inhibition at 0.1 uM after 6 days by luciferase reporter gene assay relative to control; assay type: functional; details: H37Rv ATCC 27294, 144 h, read-out: GI
How it was run: (§2)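 Luminescent M. tb H37Rv (hsp60-driven luciferase) in 7H9 + 10% FCS was seeded at 50 000 RLU/mL. Compounds were tested at 10, 1 and 0.1 µM from 10 mM DMSO stocks. After 6 days, luminescence was read with 1% n-decanal. Growth inhibition (%) was expressed against untreated culture, with triplicates.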

[6] = Cytotoxicity against human HepG2/C3A cells assessed as cell viability at 180 uM after 24 hrs by neutral red uptake assay relative to control; assay type: cell-based; details: read-out: Activity
How it was run: (§3)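 C3A cells grown in DMEM + 10% FCS, 40 000 cells/well, recovered overnight at 37 °C, 5% CO2. Exposed 24 h to serial dilutions in DMEM + 10% FCS from 18 mM DMSO stocks, DMSO limited to 1%. Neutral red added for 3 h, cells washed, dye extracted with ethanol/acetic acid (50%/1%), OD read at 540 nm with 620 nm reference. Viability expressed as % of untreated cells.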

[7] = tested on: Mycobacterium avium subsp. paratuberculosis; assay: Antimycobacterial activity against Mycobacterium avium subsp. paratuberculosis ATCC 19698 assessed as growth inhibition after 6 days by luciferase reporter gene assay; assay type: functional; details: ATCC 19698, 144 h
How it was run: (§4)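 Mycobacteria carrying the pSMT1 luciferase reporter plasmid. Compounds came from 10 mM DMSO stocks and were serially diluted in 7H9 + 10% FCS. Thawed bacteria were filtered, recovered 1 h at 37 °C, then added at 50 000 RLU/mL. After 6 days of culture, light was read for 10 s after adding 1% n-decanal. Triplicates were run, and MIC50 was the concentration giving 50% growth inhibition.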

[8] = Potency index, ratio of MIC50 for Mycobacterium avium subsp. avium ATCC 15769 to MIC50 for Mycobacterium bovis AN5; assay type: functional
[9] = Selectivity index, ratio of NI50 for human HepG2/C3A cells to MIC50 for Mycobacterium tuberculosis H37Rv ATCC 27294; assay type: functional
[10] = Cytotoxicity against human HepG2/C3A cells assessed as cell viability at 60 uM after 24 hrs by neutral red uptake assay relative to control; assay type: cell-based; details: read-out: Activity; how it was run: as §3
[11] = tested on: Salmonella typhimurium; assay: Toxicity in recombinant Salmonella typhimurium TA104 expressing luxabcd genes under transcriptional control of constitutive pr1 promoter assessed as concentration required to reduce cell viability measured every 5 mins for 4 hrs by vitotox assay in absence of S9 fraction; assay type: organism-based; details: salmonella enterica subsp. enterica serovar typhimurium; how it was run: as §1
[12] = tested on: Salmonella typhimurium; assay: Genotoxicity in recombinant Salmonella typhimurium TA104 expressing Vibrio fisheri luxabcd genes under transcriptional control of recN2-4 promoter assessed as concentration required to cause DNA damage measured every 5 mins for 4 hrs by vitotox assay in absence of S9 fraction; assay type: toxicity, organism-based; details: salmonella enterica subsp. enterica serovar typhimurium
How it was run: (§5)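 VITOTOX genox strain TA104 recN2-4 (recN promoter driving lux). Grown 16 h at 36 °C in poor LB, diluted 125-fold and shaken 1 h, then diluted 10-fold; rat aroclor S9 added for +S9 runs. Incubated at 30 °C with light read every 5 min for 4 h. Signal/noise = exposed over unexposed light. Highest concentration tested 10 µM.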

[13] = tested on: Salmonella typhimurium; assay: Genotoxicity in recombinant Salmonella typhimurium TA104 expressing Vibrio fisheri luxabcd genes under transcriptional control of recN2-4 promoter assessed as concentration required to cause DNA damage measured every 5 mins for 4 hrs by vitotox assay in presence of S9 fraction; assay type: toxicity, organism-based; details: salmonella enterica subsp. enterica serovar typhimurium, s9, 4 h; how it was run: as §5
[14] = tested on: Mycobacterium tuberculosis; assay: Antimycobacterial activity against Mycobacterium tuberculosis H37Rv infected in mouse J774.A1 cells at 1 MOI assessed as intracellular bacterial growth inhibition at 10 uM after 1 hr by luciferase reporter gene assay relative to control; assay type: functional; details: J774.A1, 1 h, read-out: GI
[15] = tested on: Mycobacterium tuberculosis; assay: Antimycobacterial activity against Mycobacterium tuberculosis H37Rv infected in mouse J774.A1 cells at 1 MOI assessed as intracellular bacterial growth inhibition at 0.1 uM after 1 hr by luciferase reporter gene assay relative to control; assay type: functional; details: J774.A1, 1 h, read-out: GI
[16] = Cytotoxicity against human HepG2/C3A cells assessed as cell viability at 120 uM after 24 hrs by neutral red uptake assay relative to control; assay type: cell-based; details: read-out: Activity; how it was run: as §3
[17] = tested on: Mycobacterium tuberculosis; assay: Antimycobacterial activity against Mycobacterium tuberculosis H37Rv ATCC 27294 assessed as growth inhibition at 1 uM after 6 days by luciferase reporter gene assay relative to control; assay type: functional; details: H37Rv ATCC 27294, 144 h, read-out: GI; how it was run: as §2
[18] = tested on: Mycobacterium tuberculosis; assay: Antimycobacterial activity against Mycobacterium tuberculosis H37Rv ATCC 27294 assessed as growth inhibition after 6 days by luciferase reporter gene assay; assay type: functional; details: H37Rv ATCC 27294, 144 h; how it was run: as §4
[19] = Antimycobacterial activity against Mycobacterium avium subsp. avium ATCC 15769 assessed as growth inhibition after 6 days by luciferase reporter gene assay; assay type: functional; details: ATCC 15769, 144 h; how it was run: as §4
[20] = tested on: Mycobacterium tuberculosis; assay: Antimycobacterial activity against Mycobacterium tuberculosis H37Rv ATCC 27294 assessed as growth inhibition at 10 uM after 6 days by luciferase reporter gene assay relative to control; assay type: functional; details: H37Rv ATCC 27294, 144 h, read-out: GI; how it was run: as §2
[21] = Genotoxicity in human HepG2/C3A cells assessed as DNA fragmentation at 0.5 mM after 24 hrs by alkaline comet assay (reference value: 6.65%); assay type: toxicity, cell-based; details: 500 µM
[22] = Genotoxicity in human HepG2/C3A cells assessed as DNA fragmentation at 0.75 mM after 24 hrs by alkaline comet assay (reference value: 6.65%); assay type: toxicity, cell-based; details: 750 µM

Compound	Ratio [1]	percent inhibition of intracellular bacterial growth at 1 µM [2] [%]	MIC50 [3] [µM]	MCC at 4 h [4] [µM]	inhibition of growth at 0.1 µM [5] [%]	viability at 24 h, 180 µM [6] [%]	MIC50 [7] [µM]	Ratio [8]	Selectivity Index [9]	viability at 24 h, 60 µM [10] [%]	Activity [11] [µM]	Activity [12] [µM]	Activity [13] [µM]	intracellular bacterial growth inhibition at 10 µM [14] [%]	intracellular bacterial growth inhibition at 0.1 µM [15] [%]	viability at 24 h, 120 µM [16] [%]	inhibition of growth at 1 µM [17] [%]	MIC50 [18] [µM]	MIC50 [19] [µM]	inhibition of growth at 10 µM [20] [%]	other results
O=Cc1ccc(OCCCCCCCOc2ccc(C=O)cc2)cc1	5	43.3	> 10	> 10	13	53.4	5.05 (≈ 1.72 µg/mL)	5	>211.8	100	> 10	> 10	> 10	55	-1.2	78.9	62	0.85 (≈ 0.289 µg/mL)	5.12 (≈ 1.74 µg/mL)	99	–
O=Cc1ccc(OCCCCCCCCCOc2ccc(C=O)cc2)cc1	5	45.7	> 10	> 10	11	75.7	5.95 (≈ 2.19 µg/mL)	5	>189.5	100	> 10	> 10	> 10	62.1	-0.5	93	59	0.95 (≈ 0.35 µg/mL)	5.32 (≈ 1.96 µg/mL)	98	–
CCOS(C)(=O)=O [METHANESULFONIC ACID ETHYL ESTER]	–	–	–	–	–	–	–	–	–	–	–	–	–	–	–	–	–	–	–	–	Activity [21]: 63.44%; Activity [22]: 65.15%
O=Cc1ccc(OCCCCCCOc2ccc(C=O)cc2)cc1	5	46.6	> 10	> 10	15	59.3	6.56 (≈ 2.14 µg/mL)	5	>216.9	93.4	> 10	> 10	> 10	52.6	3.2	85.9	65	0.83 (≈ 0.271 µg/mL)	6.18 (≈ 2.02 µg/mL)	99	–
O=Cc1ccc(OCCCCCCCCOc2ccc(C=O)cc2)cc1	5	42.9	> 10	> 10	13	69	5.83 (≈ 2.07 µg/mL)	5	>211.8	97.9	> 10	> 10	> 10	58.7	0.6	95.3	64	0.85 (≈ 0.301 µg/mL)	5.36 (≈ 1.9 µg/mL)	99	–
O=Cc1ccc(OCCCCCCCCCCCOc2ccc(C=O)cc2)cc1	5	48.2	9.82 (≈ 3.89 µg/mL)	> 10	25	75.4	4.23 (≈ 1.68 µg/mL)	5	>281.3	93.3	> 10	> 10	> 10	69.4	5.2	94.1	73	0.64 (≈ 0.254 µg/mL)	4.96 (≈ 1.97 µg/mL)	100	–
O=Cc1ccc(OCCCCOc2ccc(C=O)cc2)cc1	–	39	> 10	> 10	< 10	55.7	> 10	–	>56.1	86.1	> 10	> 10	> 10	41.3	-0.9	73.2	25	3.21 (≈ 0.958 µg/mL)	> 10	87	–
O=Cc1ccc(OCCCCCCCCCCOc2ccc(C=O)cc2)cc1	5	39.6	> 10	> 10	20	72.8	5.45 (≈ 2.08 µg/mL)	5	>233.8	97.7	> 10	> 10	> 10	60.9	11.1	96.6	71	0.77 (≈ 0.295 µg/mL)	5.61 (≈ 2.15 µg/mL)	100	–
